# Compound activity from PubChem BioAssay.
# Sampled rows, rich in hits. Any-hit rate of the full collection: about 3.8%.
# Hep lipid drop – modulators of hepatic lipid droplet formation | AML12 mouse hepatocytes, oleate lipid droplets, BODIPY imaging | inhibition, % at 6.5 µM | 240,000 tested, 0.4% active | AID 1656;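 active = lipid droplet intensity inhibited by at least 50%, with more than 500 cells counted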
#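 System: AML12 hepatocytes (mouse). Probe or stimulus: oleic acid at 100 µM to induce lipid droplet formation. Times: overnight treatment with compound plus oleate. Detection: Image-based BODIPY and DAPI two-channel analysis. Evaluation: percent inhibition of filter-corrected integrated lipid droplet intensity per well.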
# RGS4 pot – potentiators or activators of RGS4. HEK293 M3R/inducible RGS4, carbachol calcium flux Fluo4; stronger effect = lower value. 310,000 tested, 0.92% active. B-score at 10 µM;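 active = B-score of the integrated calcium signal more than 4 SD below the library mean, with starting fluorescence not abnormally high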;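 note: negative B-score means reduced calcium response which marks RGS4 activation or potentiation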
#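 Material: M3R-expressing HEK293 line, RGS4 induced by doxycycline | Schedule: Overnight RGS4 induction, 30 min dye load 37 °C, 20 min compound RT | Measured by: Fluo4 fluorescence kinetic imaging of calcium | Read-out: Integrated calcium ratio converted to B score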
# MrgX1 antag – antagonists of human MrgX1 receptor | B-score at 10 µM | MRGX1-HEK293 calcium flux, Fluo-4, BAM8-22 antagonism; stronger effect = lower value | 310,000 tested, 1.3% active | Q96LB2 | AID 588676;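 active = calcium-response B-score plate-corrected more than 3 library SD below zero, starting fluorescence within 5 deviations, no agonist response on first addition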;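 note: peak minus trough fluorescence over baseline after final BAM8-22 challenge near maximal dose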
# Target sequence (Q96LB2 whole entry, looked up): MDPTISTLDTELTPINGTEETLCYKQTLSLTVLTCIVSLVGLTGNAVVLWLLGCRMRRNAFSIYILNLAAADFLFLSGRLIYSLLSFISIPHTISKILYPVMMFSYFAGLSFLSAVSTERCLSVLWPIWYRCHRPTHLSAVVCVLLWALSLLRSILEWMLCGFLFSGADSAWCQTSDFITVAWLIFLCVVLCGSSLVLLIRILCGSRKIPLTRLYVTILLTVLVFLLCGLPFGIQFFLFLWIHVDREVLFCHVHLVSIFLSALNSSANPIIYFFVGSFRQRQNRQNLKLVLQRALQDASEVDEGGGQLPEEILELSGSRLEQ
# MrgX1 agonist – human MrgX1 receptor agonism, primary screen | Q96LB2 | MrgX1-HEK293 cells, Fluo-4 calcium fluorescence, agonist mode; stronger effect = higher value | B-score at 10 µM | 310,000 tested, 0.44% active | AID 588627;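 active = calcium response B-score plate-corrected fluorescence ratio at least 3 library SD, with starting fluorescence B-score inside 5 SD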
#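 Test system: Stable human MrgX1 HEK293 cell line | Schedule: Overnight plating before 1 h dye loading | Read-out basis: Baseline-normalised fluorescence change ratio, B-scored | Detection: Kinetic calcium dye fluorescence, Fluo-4 NW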
# RGS4 block – inhibitors of human RGS4; P49798; HEK293 M3R/RGS4 inducible, Fluo-4 calcium flux; stronger effect = higher value; triggered by carbachol at its EC20; B-score at 10 µM; 310,000 tested, 0.45% active; AID 463165;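 active = B-score, a plate-corrected calcium signal, over three deviations above library mean, with baseline fluorescence within five deviations of library mean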;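 note: RGS4 expression induced by doxycycline in cells with stable M3 receptor; B-score is computed from the integrated fluorescence ratio over baseline after carbachol; higher B-score means a larger calcium signal and so more RGS4 inhibition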
# MrgX1 allo act – allosterically activates human MrgX1 receptor signaling | 310,000 tested, 0.63% active | B-score at 10 µM | AID 588675 | Q96LB2 | MrgX1-HEK293, Fluo-4 calcium flux, FDSS; stronger effect = higher value;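 active = plate-corrected calcium response at least 3 library SD above typical, normal starting fluorescence, not activating the receptor alone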;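 note: compound read alongside a low EC10 to EC30 dose of BAM8-22 agonist; peak minus trough fluorescence over baseline measured at the second addition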
# Active calls of the source: *; i = inactive; / = no result shown.
SMILES,Hep lipid drop,RGS4 pot,MrgX1 antag,MrgX1 agonist,RGS4 block,MrgX1 allo act
O=C(CCN1CCN(c2ccc([N+](=O)[O-])cc2)CC1)c1ccc(Cl)cc1,-2,i,i,i,i,i
CCCC(=O)Nc1cc(C(=O)O)ccc1S(=O)(=O)c1ccc(Cl)cc1,-20,i,i,i,i,i
O=C1C(Cc2ccccc2)Nc2ncnc(N3CCN(c4ccccc4)CC3)c2N1Cc1ccc(Cl)cc1 (configuration not stated),/,i,i,i,i,i
Cc1ccc(C(=O)Nc2ccon2)cc1S(=O)(=O)N1CCCC1,20,i,i,i,i,i
COC(=O)c1cc2c(ccn2-c2ccc(F)cc2)n1Cc1ccc(OC)cc1,-27,i,i,i,i,i
CCn1c(=NC(=O)CS(=O)(=O)c2ccc(C)cc2)sc2cccc(OC)c21,/,i,i,i,i,i
C=CCn1c(=O)c(C(=O)NCc2ccccc2)c(O)c2ccccc21,1,-7.1*,i,i,i,i
CCCCC(=O)Nc1ccc2c(c1)nc(CCNC(=O)c1ccco1)n2C,19,i,i,i,i,i
O=C(c1ccc(N2CCN(C(=O)c3ccccc3Br)CC2)cc1)c1cccc(F)c1,-43,i,i,i,i,i
COc1c2c(nc3occc13)C(CC=C(C)C)(OC)C(=O)C=C2 (configuration not stated),21,i,i,i,i,12*
CC1OC(OC2C(OC3C(O[C@H]4CC[C@]5(C)C6C=C[C@]78OC[C@@]9(CC[C@@H](C)[C@H](C)C97)[C@H](O)C[C@@]8(C)[C@]6(C)CC[C@H]5C4(C)C)OC(C)C(O)C3O)OC(CO)C(O)C2O)C(O)C(O)C1O (some centres not stated),18,-7.4*,/,/,i,/
COc1cc(C(=O)NNC(=S)NC(=O)c2ccc3c(c2)OCO3)cc(OC)c1OC,-8,i,i,i,i,i
CC(=O)N1CCN(Cc2nc(C(c3ccccc3)c3ccccc3)no2)CC1,16,-7.5*,i,i,i,i
CCCC(=O)Nc1ccc(Cl)c(NC(=O)c2cccc(OC)c2)c1,-26,i,i,i,i,i
COC(=O)c1csc(S(=O)(=O)N2CCOCC2)c1OC,6,i,i,i,i,i
CN(C)c1ccc2nc3ccc(=[N+](C)C)cc-3sc2c1,16,-7.5*,i,i,i,i
CC1=C(SCCC#N)S/C(=C2\SC(C)=C(SCCC#N)S2)S1,/,i,-5.2*,i,i,i
C=CCN1C(=O)c2cccc3c(N4CCCCC4)ccc(c23)C1=O,-17,i,i,i,i,i
CC(=O)Oc1cccc(N2C(=O)c3cccc4c([N+](=O)[O-])ccc(c34)C2=O)c1,-1,i,-8.4*,i,i,i
NC(=O)CNC1CC(=O)N(CCc2ccccc2)C1=O (configuration not stated),-3,i,i,i,i,i
O=C(Nc1ccccc1-c1ccccc1)C1CCCN(c2ncccn2)C1 (configuration not stated),/,i,i,i,i,i
CCOc1ccc(N)c(SSc2cc(OCC)ccc2N)c1,3,i,i,29*,i,i
CCOc1ccc(NC(=O)C(NC(=O)C2CCC(C)CC2)C(C)C)cc1 (configuration not stated),11,-7*,i,i,i,i
CC1(C(=O)N2CC3(CC(c4ccccc4)=NO3)C[C@H]2C(=O)NCC(N)=O)CC1 (some centres not stated),/,i,-5.6*,i,i,i
